From ChEMBL document CHEMBL4049441, “Transforming Sphingosine Kinase 1 Inhibitors into Dual and Sphingosine Kinase 2 Selective Inhibitors: Design, Synthesis, and in Vivo Activity” (J Med Chem, 2017) come the findings set out here.

Assay [1] deals with T1, Sphingosine kinase 2 (Homo sapiens) (UniProt Q9NRA0).
T1 sequence (whole entry): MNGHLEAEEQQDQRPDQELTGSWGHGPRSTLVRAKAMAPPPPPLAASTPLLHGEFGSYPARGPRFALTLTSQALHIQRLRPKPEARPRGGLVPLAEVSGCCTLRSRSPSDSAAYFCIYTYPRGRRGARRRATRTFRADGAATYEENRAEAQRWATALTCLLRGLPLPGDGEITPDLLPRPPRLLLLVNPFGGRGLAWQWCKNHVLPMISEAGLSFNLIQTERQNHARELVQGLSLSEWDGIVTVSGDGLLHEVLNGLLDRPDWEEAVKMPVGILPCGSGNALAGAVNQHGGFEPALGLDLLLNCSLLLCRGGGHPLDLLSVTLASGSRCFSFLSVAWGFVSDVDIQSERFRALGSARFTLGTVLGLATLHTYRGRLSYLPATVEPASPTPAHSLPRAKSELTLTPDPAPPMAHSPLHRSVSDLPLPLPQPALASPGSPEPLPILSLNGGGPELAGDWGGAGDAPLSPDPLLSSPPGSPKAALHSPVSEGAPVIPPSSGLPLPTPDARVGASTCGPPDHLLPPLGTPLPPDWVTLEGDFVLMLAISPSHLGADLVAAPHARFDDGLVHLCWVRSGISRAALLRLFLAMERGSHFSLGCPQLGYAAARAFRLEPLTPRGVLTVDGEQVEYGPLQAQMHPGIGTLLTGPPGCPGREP
The experiment in a line: Inhibition of recombinant human SPHK2 assessed as residual activity at 0.3 uM using sphingosine as substrate after 30 mins in presence of gamma-[32P]-ATP by liquid scintillation counting relative to control. The essentials:
(§1)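 Recombinant human SphK1 or SphK2 from cell lysate, briefly incubated with or without compound at 0.3 μM, sphingosine (5 μM for SphK1, 10 μM for SphK2) and 250 μM γ-[³²P]ATP. Radiolabelled S1P extracted, resolved by TLC and counted by scintillation. Activity reported as % of no-inhibitor control; triplicate.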

For assay [2], the target named is T2, Sphingosine kinase 2 (Homo sapiens, UniProt Q9NRA0).
T2 sequence (Q9NRA0 whole entry): T1 sequence (whole entry)
Put plainly: Inhibition of recombinant human SPHK2 at using sphingosine as substrate after 30 mins in presence of gamma-[32P]-ATP by liquid scintillation counting.

Assay [3] concerns the target T1, Sphingosine kinase 2 (Homo sapiens). The experiment in a line: Inhibition of recombinant human SPHK2 using sphingosine as substrate up to 1 uM after 30 mins in presence of gamma-[32P]-ATP by liquid scintillation counting.
A short description of assay [4]: Selectivity ratio of Ki for recombinant human SPHK1 to Ki for recombinant mouse SPHK2.
Assay [5] has as its target T3, Sphingosine kinase 1 (Homo sapiens, UniProt Q9NYA1). The experiment in a line: Inhibition of recombinant human SPHK1 using sphingosine as substrate in presence ATP. The essentials:
as §1

The target in assay [6] is T4, Sphingosine kinase 2 (Mus musculus, UniProt Q9JIA7).
T4 sequence (Q9JIA7 whole entry): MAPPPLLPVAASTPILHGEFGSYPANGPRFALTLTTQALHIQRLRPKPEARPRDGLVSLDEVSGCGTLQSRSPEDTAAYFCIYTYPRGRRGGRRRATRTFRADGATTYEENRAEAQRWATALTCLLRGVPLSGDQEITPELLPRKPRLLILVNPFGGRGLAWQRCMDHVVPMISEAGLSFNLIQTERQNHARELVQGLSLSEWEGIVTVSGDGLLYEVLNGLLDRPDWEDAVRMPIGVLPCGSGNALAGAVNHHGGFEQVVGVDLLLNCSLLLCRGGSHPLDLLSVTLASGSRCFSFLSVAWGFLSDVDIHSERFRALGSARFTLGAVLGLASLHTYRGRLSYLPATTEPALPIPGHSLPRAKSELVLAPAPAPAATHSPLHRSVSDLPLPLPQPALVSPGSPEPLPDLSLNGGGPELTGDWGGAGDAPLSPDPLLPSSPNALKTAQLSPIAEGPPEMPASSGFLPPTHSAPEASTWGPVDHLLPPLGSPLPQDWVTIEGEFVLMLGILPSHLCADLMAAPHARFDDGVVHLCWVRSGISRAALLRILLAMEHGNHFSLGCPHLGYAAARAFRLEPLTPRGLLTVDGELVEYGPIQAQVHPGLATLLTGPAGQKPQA
The experiment in a line: Inhibition of recombinant mouse SPHK2 using sphingosine as substrate in presence ATP.

The target of assay [7] is T1, Sphingosine kinase 2 (Homo sapiens). The experiment in a line: Inhibition of SPHK2 in human U937 cells assessed as decrease in S1P levels after 2 hrs by LC-MS/MS analysis. The assay is classed as cell-based. In outline: (§2)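 U937 human histiocytic lymphoma cells (express both SphK isotypes) incubated with compound for 2 h, pelleted, lysed; 2–3 × 10⁶ cells extracted in methanol:chloroform (3:1) with D7-S1P/D7-sphingosine internal standards, KOH hydrolysis, then S1P and sphingosine measured by LC-MS-MS. Expressed as pmol per 10⁶ cells; duplicate experiments; unpaired t test against control.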

Assay [8] shares this target. The experiment in a line: Inhibition of SPHK2 in human U937 cells assessed as effect on sphingosine levels at 0.1 to 1 uM after 2 hrs by LC-MS/MS analysis. It is filed as cell-based. The essentials: as §2
For assay [9] the target is unchanged. Put plainly: Inhibition of SPHK2 in human U937 cells assessed as effect on sphingosine levels at 0.3 to 1 uM after 2 hrs by LC-MS/MS analysis. The assay is classed as cell-based. The essentials: as §2
In assay [10] the test system is Mus musculus. The experiment in a line: In vivo inhibition of SPHK2 in C57BL/6J mouse assessed as increase in S1P levels at 10 mg/kg, ip after 2 to 6 hrs by LC-MS/MS analysis. The assay is classed as functional, organism-based. In outline: (§3)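 Single intraperitoneal dose of 10 mg/kg in C57BL6/j mice, groups of 3 to 4; vehicle controls received an equal volume of 2% hydroxypropyl-β-cyclodextrin. Blood was sampled at set time points over 24 h. Whole blood (10 μl) was extracted in methanol:chloroform (3:1) with D7-S1P and D7-sphingosine internal standards, base-hydrolysed with KOH, and S1P quantified by reverse-phase C18 LC-MS-MS.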

Assay [11] deals with Mus musculus. Put plainly: In vivo inhibition of SPHK2 in C57BL/6J mouse assessed as increase in S1P levels at 10 mg/kg, ip after 24 hrs by LC-MS/MS analysis. It is filed as functional, organism-based. The essentials:
as §3

For assay [12], the target named is T3, Sphingosine kinase 1.

The structures appear in SMILES notation. Calls of active or inactive are those of the source. No cut-off for these calls is given here.

T3 sequence (Q9NYA1 whole entry): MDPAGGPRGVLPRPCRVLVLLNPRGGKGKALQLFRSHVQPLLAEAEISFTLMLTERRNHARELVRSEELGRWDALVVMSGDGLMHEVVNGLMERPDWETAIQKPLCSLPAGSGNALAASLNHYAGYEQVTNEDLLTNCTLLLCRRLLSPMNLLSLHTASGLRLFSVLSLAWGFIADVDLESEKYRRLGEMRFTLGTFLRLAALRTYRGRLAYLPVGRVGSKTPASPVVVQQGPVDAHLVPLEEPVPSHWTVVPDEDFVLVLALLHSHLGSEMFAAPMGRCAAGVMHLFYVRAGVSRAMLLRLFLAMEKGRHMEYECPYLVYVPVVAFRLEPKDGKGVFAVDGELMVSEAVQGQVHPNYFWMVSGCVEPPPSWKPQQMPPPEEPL

On to `N=C(N)N1CCC[C@H]1Cc1nc(-c2ccc(Nc3nc(-c4ccccc4)cs3)cc2)no1`, for which the Activity in [1] was 83%.

Regarding `Cc1ccc(-c2csc(Nc3ccc(-c4noc(C[C@@H]5CCCN5C(=N)N)n4)cc3)n2)cc1`, the Activity in assay [1] stood at 80%.

For `N=C(N)N1CCC[C@H]1Cc1nc(-c2ccc(Nc3nc(-c4ccc(OC(F)(F)F)cc4)cs3)cc2)no1`, in [1], the Activity was determined as 44%. Further, the Ki (in general, a measure of affinity in units of concentration, obtained from inhibition or displacement) at Sphingosine kinase 2 [2] was found to be 250 nM.

In the case of `CN(c1ccc(-c2noc(C[C@@H]3CCCN3C(=N)N)n2)cc1)c1nc(-c2ccc(-c3ccccc3)cc2)cs1`, the Activity in assay [1] came out at 100%. For the same compound, the inhibition entry in assay [3] was “inactive”.

As for `N=C(N)N1CCC[C@H]1Cc1nc(-c2ccc(Nc3nc(-c4cccc(Br)c4)cs3)cc2)no1`, the Activity in assay [1] was determined as 44%.

Take `N=C(N)N1CCC[C@H]1Cc1nc(-c2ccc(Nc3nc(-c4cc5ccccc5o4)cs3)cc2)no1`: the Activity in [1] is 67%.

On to `N=C(N)N1CCC[C@H]1Cc1nc(-c2ccc(Oc3nc(-c4ccc(C(F)(F)F)cc4)cs3)cc2)no1`, for which the Activity in assay [1] turned out to be 55%.

As for `N=C(N)N1CCC[C@H]1Cc1nc(-c2ccc(Nc3nc(-c4ccc(F)cc4)cs3)cc2)no1`, the Activity in assay [1] amounted to 55%.

Regarding `N=C(N)N1CCC[C@H]1Cc1nc(-c2ccc(Nc3nc(-c4cc(C(F)(F)F)ccc4F)cs3)cc2)no1`, the Activity in [1] is 48%.

With `CCCCCCCCc1ccc2cc(-c3noc(C4CCCN4C(=N)N)n3)ccc2c1` (single isomer, unassigned), the Ratio Ki in assay [4] amounted to 10. Also, the values for the Ki on Sphingosine kinase 1 [5] and on Sphingosine kinase 2 [6] were 12 µM and 1300 nM, respectively.

Turning to `N=C(N)N1CCC[C@H]1Cc1nc(-c2ccc(Nc3nc(-c4ccc(F)c(F)c4)cs3)cc2)no1`, the Activity in assay [1] amounted to 51%.

Consider `Cc1ccc(-c2csc(Nc3ccc(-c4noc(C[C@@H]5CCCN5C(=N)N)n4)cc3)n2)cc1C`, for which, in [1], the Activity turned out to be 67%.

`N=C(N)N1CCC[C@H]1Cc1nc(-c2ccc(Nc3nc(-c4cc(F)cc(F)c4)cs3)cc2)no1`: the Activity in assay [1] was found to be 43%.

Turning to `COc1ccc(-c2csc(Nc3ccc(-c4noc(C[C@@H]5CCCN5C(=N)N)n4)cc3)n2)cc1Cl`, the Activity in assay [1] amounted to 71%.

As to `N=C(N)N1CCC[C@H]1Cc1nc(-c2ccc(Nc3nc(-c4ccc(-c5ccc(F)cc5)cc4)cs3)cc2)no1`, the Activity in [1] stood at 31%.

`N=C(N)N1CCC[C@H]1Cc1nc(-c2ccc(Nc3nc(-c4cccc(-c5ccccc5)c4)cs3)cc2)no1`: the Activity in assay [1] came to 73%.

In the case of `N=C(N)N1CCC[C@H]1Cc1nc(-c2ccc(Nc3nc(-c4cc(F)cc(C(F)(F)F)c4)cs3)cc2)no1`, in assay [1], the Activity came out at 30%. Besides, the inhibitory constant (Ki) at Sphingosine kinase 2 [2] worked out at 170 nM.

For `COc1ccc(-c2csc(Nc3ccc(-c4noc(C[C@@H]5CCCN5C(=N)N)n4)cc3)n2)cc1OC`, the Activity in [1] was determined as 100%.

As to `N=C(N)N1CCC[C@H]1Cc1nc(-c2ccc(Nc3nc(-c4ccc(-c5ccc(C(F)(F)F)cc5)cc4)cs3)cc2)no1`, in [1], the Activity amounted to 96%.

Take `N=C(N)N1CCC[C@H]1Cc1nc(-c2ccc(Nc3nc(-c4ccc(C(F)(F)F)cc4)cs3)cc2)no1`: the Activity in assay [1] is 36%. Also, the Ki on Sphingosine kinase 2 [2] turned out to be 390 nM.

With `COc1ccc(-c2csc(Nc3ccc(-c4noc(C[C@@H]5CCCN5C(=N)N)n4)cc3)n2)cc1`, in [1], the Activity was 100%.

As for `N=C(N)N1CCC[C@H]1Cc1nc(-c2ccc(Nc3nc(-c4cccc(OC(F)(F)F)c4)cs3)cc2)no1`, in [1], the Activity was determined as 82%.

Turning to `N=C(N)N1CCC[C@H]1Cc1nc(-c2ccc(Nc3nc(-c4cccc(Cl)c4)cs3)cc2)no1`, the Activity in assay [1] was determined as 45%.

On to `N=C(N)N1CCC[C@H]1Cc1nc(-c2ccc(Nc3nc(-c4cccc(C(F)(F)F)c4)cs3)cc2)no1`, for which, in assay [7], the inhibition entry was “Dose-dependent effect”. For the same compound, the inhibition result in assay [8] is “Active”. In addition, the Activity in assay [1] stood at 28%. Further, on Sphingosine kinase 2 [2], the Ki was determined as 90 nM.

On to `N=C(N)N1CCC[C@H]1Cc1nc(-c2ccc(Nc3nc(-c4ccc(-c5cccc(C(F)(F)F)c5)cc4)cs3)cc2)no1`, for which the Activity in assay [1] turned out to be 85%.

`N=C(N)N1CCC[C@H]1Cc1nc(-c2ccc(Nc3nc(-c4ccc(Br)cc4)cs3)cc2)no1`: the Activity in assay [1] stood at 46%.

In the case of `N=C(N)N1CCC[C@H]1Cc1nc(-c2ccc(Nc3nc(-c4ccc(Cl)c(Cl)c4)cs3)cc2)no1`, the Activity in [1] was determined as 46%.

With `N=C(N)N1CCC[C@H]1Cc1nc(-c2ccc(Nc3nc(-c4cccnc4)cs3)cc2)no1`, the Activity in assay [1] worked out at 94%.

`N=C(N)N1CCC[C@H]1Cc1nc(-c2ccc(Nc3nc(-c4ccc(-c5ccccc5)cc4)cs3)cc2)no1`: the inhibition result (in [9]; in assay [8]; with Mus musculus [10]) was “Active” each time. Moreover, in assay [7], the inhibition entry is “Dose-dependent effect”. The Activity in assay [1] worked out at 27%. Further, the inhibition constant (Ki) at Sphingosine kinase 2 [2] was 90 nM. In addition, the inhibition result in the assay on Mus musculus [11] is “inactive”.

Take `N=C(N)N1CCC[C@H]1Cc1nc(-c2ccc(Nc3nc(-c4cc(C(F)(F)F)cc(C(F)(F)F)c4)cs3)cc2)no1`: the Activity in [1] was determined as 63%.

On to `N=C(N)N1CCC[C@H]1Cc1nc(-c2ccc(Nc3nc(-c4ccc(Cl)cc4)cs3)cc2)no1`, for which the Activity in assay [1] amounted to 51%.

On to `N=C(N)N1CCC[C@H]1Cc1nc(-c2ccc(Nc3nc(-c4ccc(F)c(C(F)(F)F)c4)cs3)cc2)no1`, for which the Activity in assay [1] was determined as 33%. For the same compound, the Ki at Sphingosine kinase 2 [2] is 170 nM.

Turning to `N=C(N)N1CCC[C@H]1Cc1nc(-c2ccc(Nc3nc(-c4cccc(F)c4)cs3)cc2)no1`, the Activity in [1] came to 45%.

`N=C(N)N1CCC[C@H]1Cc1nc(-c2ccc(Nc3nc(-c4ccncc4)cs3)cc2)no1`: the Activity in [1] was 94%.

Regarding `N=C(N)N1CCC[C@H]1Cc1nc(-c2ccc(Nc3nc(-c4ccccc4F)cs3)cc2)no1`, the Activity in [1] came to 44%.

Compound `CCCCCOc1ccc2cc(-c3noc([C@H]4[C@@H](O)CCN4C(=N)N)n3)ccc2c1` registered an inhibitory constant (Ki) on Sphingosine kinase 1 [12] of 730 nM.

Turning to `N=C(N)N1CCC[C@H]1Cc1nc(-c2ccc(Nc3nc(-c4ccccc4C(F)(F)F)cs3)cc2)no1`, the Activity in assay [1] amounted to 72%.

As for `COc1cccc(-c2csc(Nc3ccc(-c4noc(C[C@@H]5CCCN5C(=N)N)n4)cc3)n2)c1`, in assay [1], the Activity was 100%.
